Assays:
[1] = species: Cavia porcellus; assay: H2 agonistic activity by taking spontaneously beating guinea pig right atrium; type: functional, Cardiac atrium
Procedure, shortened: (§1)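 Right atrium from male guinea pigs (350–500 g), spontaneously beating, in McEvan's solution at 32.5 °C gassed with O2/5% CO2; 1 h equilibration. Beating rate recorded with a heart frequency meter. Cumulative histamine standard curve (10⁻⁷–10⁻⁵ M bath) run first; after washing, full curve of test agonist. One test per preparation, 3–4 experiments; EC50 mean ± sem (Sachs).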

[2] = species: Cavia porcellus; assay: H1 agonistic activity by taking guinea pig ileum contraction; type: functional
Procedure, shortened: (§2)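 Male guinea pigs (350–500 g); 3 cm ileum pieces in Tyrode solution at 37 °C, gassed with O2 containing 5% CO2. Isotonic recording of contraction. A histamine standard curve is run first, with geometrically increasing bath concentrations up to maximal contraction. After washing, a cumulative concentration-response curve of the test agonist follows. Three or four experiments; EC50 as mean ± sem by the method of Sachs.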

[3] = species: Rattus norvegicus; assay: H3 agonistic activity against K+ induced histamine in slices of rat brain cortex.; type: functional
Procedure, shortened: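 Cortical slices (0.3 mm) from male Wistar rats (170–190 g), preloaded 30 min with [³H]-L-histidine (0.3 μM) and washed. Agonist added 5 min before depolarization; slices (2–3 mg protein) incubated 2 min at 37 °C with 2 or 30 mM KCl (final). Stopped by rapid centrifugation; [³H]histamine in tissue and medium quantified. 3–4 experiments; EC50 mean ± sem (Parker and Waud).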

[4] = target: Histamine H2 receptor (Cavia porcellus) (UniProt P47747); assay: Intrinsic activity against histamine H2 receptor in guinea pig right atrium; type: tissue-based; details: Cardiac atrium; procedure, shortened: as §1
[5] = target: Histamine H1 receptor (Cavia porcellus) (UniProt P31389); assay: Intrinsic activity against histamine H1 receptor in guinea pig ileum; type: tissue-based; procedure, shortened: as §2
[6] = Kinetic constant Km value of the enzyme; type: ADME
Procedure, shortened: (§3)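 Histamine N-methyltransferase purified from rat kidney. Increasing substrate concentrations incubated 1 h at 25 °C with unlabeled plus [³H]-S-adenosylmethionine (5 μM final). Stopped with perchloric acid (0.4 N final), then NaOH (1 N final). [³H]-τ-methylhistamine extracted into toluene-isoamyl alcohol (3 + 2) and counted by liquid scintillation.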

[7] = Kinetic constant Vmax value of the enzyme; type: ADME; procedure, shortened: as §3
[8] = species: Cavia porcellus; assay: In vitro H1 agonistic activity by taking guinea pig ileum contraction
[9] = species: Cavia porcellus; assay: In vitro H2 agonistic activity by taking spontaneously beating guinea pig right atrium; details: Cardiac atrium
[10] = species: Rattus norvegicus; assay: In vitro H3 agonistic activity against K+ induced histamine in slices of rat brain cortex.
[11] = Cavia porcellus, Cardiac atrium, read-out: EC50
[12] = Cavia porcellus, Ileum, read-out: EC50

Histamine H2 receptor (Cavia porcellus), sequence (P47747 whole entry): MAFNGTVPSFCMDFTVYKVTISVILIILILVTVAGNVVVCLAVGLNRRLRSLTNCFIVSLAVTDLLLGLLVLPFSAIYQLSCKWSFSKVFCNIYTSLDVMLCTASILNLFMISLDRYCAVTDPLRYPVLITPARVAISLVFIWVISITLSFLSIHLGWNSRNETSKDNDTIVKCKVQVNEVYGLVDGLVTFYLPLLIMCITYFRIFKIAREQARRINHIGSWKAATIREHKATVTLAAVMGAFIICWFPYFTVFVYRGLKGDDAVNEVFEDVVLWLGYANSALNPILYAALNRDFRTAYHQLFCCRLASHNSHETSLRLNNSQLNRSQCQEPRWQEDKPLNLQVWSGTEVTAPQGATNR
Histamine H1 receptor (Cavia porcellus), sequence (P31389 whole entry): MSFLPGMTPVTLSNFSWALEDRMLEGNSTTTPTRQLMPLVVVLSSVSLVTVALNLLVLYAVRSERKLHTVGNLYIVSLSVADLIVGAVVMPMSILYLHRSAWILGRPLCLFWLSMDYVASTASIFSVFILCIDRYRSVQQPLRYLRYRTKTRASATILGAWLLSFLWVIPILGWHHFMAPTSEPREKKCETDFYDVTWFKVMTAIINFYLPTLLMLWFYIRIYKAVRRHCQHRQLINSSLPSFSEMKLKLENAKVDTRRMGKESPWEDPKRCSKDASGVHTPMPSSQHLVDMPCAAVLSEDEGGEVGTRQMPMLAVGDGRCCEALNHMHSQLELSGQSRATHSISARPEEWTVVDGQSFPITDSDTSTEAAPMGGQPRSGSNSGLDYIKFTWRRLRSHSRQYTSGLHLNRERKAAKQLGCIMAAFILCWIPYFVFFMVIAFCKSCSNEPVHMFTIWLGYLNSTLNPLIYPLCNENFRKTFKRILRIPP

SMILES	EC50 [1]	EC50 [2]	EC50 ([3]; Rattus norvegicus)	EC50 [1, 11]	EC50 [2, 12]	Intrinsic activity [4]	Intrinsic activity [5]	other results
C[C@H](N)[C@@H](C)c1c[nH]cn1 (relative stereo)	Not Active	Not Active	6.2 nM					
Br.Br.C[C@@H](N)[C@@H](C)c1c[nH]cn1	Not Active	Not Active	350 nM					
Br.Br.C[C@H](N)[C@H](C)c1c[nH]cn1			3.4 nM	410000 nM	420000 nM	0.86	0.56	Km [6]: 2.8 µM; Vmax [7]: 1.7 nM/h/mg
NCCc1c[nH]cn1 [HISTAMINE]						1	1	EC50 [8]: 140 nM; EC50 [9]: 1000 nM; EC50 [10]: […]

Now from value to compound, other results behind:

EC50 [1]	EC50 [2]	EC50 ([3]; Rattus norvegicus)	EC50 [1, 11]	EC50 [2, 12]	Intrinsic activity [4]	Intrinsic activity [5]	SMILES	other results
		12 nM	940000 nM	180000 nM	0.66	0.94	CC(N)C(C)c1c[nH]cn1 (stereo unspecified)	
Not Active	Not Active						C[C@@H](N)[C@@H](C)c1c[nH]cn1 (relative stereo)	EC50 [3]: 190 nM
